Assay results from publication PMC4469080 (Bioorganic & medicinal chemistry letters, 2015).
Read-outs that look alike come from different tables or passages of the source.

Columns and labels:
mouse SR-BI [1] = target: T1, mouse SR-BI (Mus musculus, UniProt Q61009); conditions: read-out: IC50 in the primary assay; previous probes; cited from earlier work
T1 sequence (Q61009 1-509): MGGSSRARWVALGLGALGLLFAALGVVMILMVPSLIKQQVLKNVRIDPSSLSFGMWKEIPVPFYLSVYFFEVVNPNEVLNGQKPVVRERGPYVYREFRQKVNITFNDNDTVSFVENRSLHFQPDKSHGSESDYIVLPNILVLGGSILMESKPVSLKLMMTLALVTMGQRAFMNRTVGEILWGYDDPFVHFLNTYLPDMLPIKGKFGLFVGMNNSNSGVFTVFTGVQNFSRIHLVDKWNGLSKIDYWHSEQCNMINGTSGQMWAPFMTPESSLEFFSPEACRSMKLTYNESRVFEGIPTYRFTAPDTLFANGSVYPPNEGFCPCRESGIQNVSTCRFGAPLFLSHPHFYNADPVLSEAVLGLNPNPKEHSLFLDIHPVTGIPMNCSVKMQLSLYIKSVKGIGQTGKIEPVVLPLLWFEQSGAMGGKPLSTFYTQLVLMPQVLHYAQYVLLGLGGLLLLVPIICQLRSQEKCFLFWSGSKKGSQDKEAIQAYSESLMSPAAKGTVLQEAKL

mouse SR-BI [2] = target: T1, mouse SR-BI; test: DiI-HDL uptake assay; assay type: cell-based; conditions: for activity in DiI uptake assay (in words): inhibition of SR-BI-mediated lipid uptake
How it was run: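 CHO cells (ldlA line) overexpressing mouse SR-BI take up the fluorescent lipid DiI from DiI-labeled HDL particles. In the high-throughput screen, compounds were tested at 12.5 μM against 1 μM BLT-1 as the positive control. Plates with Z′ < 0.3 were excluded, and a counterscreen removed compounds that quenched DiI-HDL fluorescence in a dose-dependent manner. IC50 values came from retests of compounds as purified dry powders.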

Solubility in PBS = assay type: physicochemical; conditions: in PBS (with 1% DMSO)

SMILES | activity in DiI uptake assay (in words) (mouse SR-BI [2]) | other results
COCC(=O)n1ccc2cc(-c3csc(NC(=O)c4cc(OC)cc(OC)c4)n3)ccc21 [ML278] |  | IC50 (mouse SR-BI [1]): 6 nM
C[C@@H]1CN([C@H](C)CO)C(=O)c2cc(NC(=O)Cc3cn(C)c4ccccc34)ccc2O[C@H]1CN(C)S(C)(=O)=O [Compound 1g] | weak potency | solubility (Solubility in PBS): good solubility
CC(C)NC(=O)Nc1ccc2c(c1)C(=O)N(C(C)C)C[C@@H](C)[C@H](CN(C)S(=O)(=O)c1ccc(Cl)cc1)O2 [Compound 12] | weak activity | 
C[C@@H]1CN([C@H](C)CO)C(=O)c2cc(NC(=O)C3CCCCC3)ccc2O[C@H]1CN(C)C(=O)c1ccc(Cl)cc1 [Compound 5] | inactive | 
CC(C)NC(=O)Nc1ccc2c(c1)C(=O)N([C@H](C)CO)C[C@@H](C)[C@H](CN(C)S(=O)(=O)c1ccc(Cl)cc1)O2 [Compound 4] | abrogated the activity | 
COC[C@@H](C)N1C[C@@H](C)[C@H](CN(C)S(=O)(=O)c2ccc(Cl)cc2)Oc2ccc(NC(=O)NC(C)C)cc2C1=O [Compound 11] | only weakly active | 
C[C@@H]1CN([C@H](C)CO)C(=O)c2cc(NC(=O)Cc3cn(C)c4ccccc34)ccc2O[C@H]1CN(C)S(=O)(=O)c1ccc(Cl)cc1 [Compound 1a] |  | IC50 (mouse SR-BI [2]): 460 nM
CC(C)NC(=O)Nc1cccc2c1O[C@@H](CN(C)S(=O)(=O)c1ccc(Cl)cc1)[C@H](C)CN([C@H](C)CO)C2=O [Compound 3] | inactive | 
C[C@@H]1CN([C@H](C)CN)C(=O)c2cc(NC(=O)Cc3cn(C)c4ccccc34)ccc2O[C@H]1CN(C)S(=O)(=O)c1ccc(Cl)cc1 [Compound 9] | inactive | 
C[C@@H]1CN([C@H](C)CO)C(=O)c2cc(NC(=O)C3CCCCC3)ccc2O[C@H]1CN(C)S(=O)(=O)c1cccc(Cl)c1 [Compound 6] |  | IC50 (mouse SR-BI [2]; DiI uptake assay, average of at least two measurements (Table 4, various analogs)): 800 nM
C[C@@H]1CN([C@H](C)CN(C)C)C(=O)c2cc(NC(=O)Cc3cn(C)c4ccccc34)ccc2O[C@H]1CN(C)S(=O)(=O)c1ccc(Cl)cc1 [Compound 10] | inactive | 
